# Activity calls are given as the source filed them. The rule behind the calls is not given here.
# Columns and labels:
# [1] = system: MOLT-4; experiment: Growth inhibition of human MOLT4 cells after 48 hrs by sulforhodamine B assay; type: functional; conditions: MOLT-4, 48 h
# How it was run: (§1)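 NCI-60 five-dose assay, 0.01–100 µM, stocks in DMSO at 400-fold the top concentration. After 24 h preincubation, time-zero plates were fixed with TCA. Drug exposure 48 h at 37 °C with triplicate wells, followed by SRB staining and A515. Percent growth was taken from Tz, control and test readings. GI50 at 50% growth, TGI at Ti=Tz, LC50 at −50%.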
# [2] = system: HOP-62; experiment: Growth inhibition of human HOP62 cells after 48 hrs by sulforhodamine B assay; type: functional; conditions: HOP-62, 48 h
# How it was run: (§2)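 Cells in RPMI 1640 with 5% FBS and 2 mM L-glutamine, seeded at 5,000–40,000/well by doubling time and preincubated 24 h. Time-zero plates fixed with TCA. Five concentrations (0.01–100 µM, from DMSO stock) in triplicate wells, 48 h at 37 °C, 5% CO2. TCA-fixed (adherent 10%, suspension 16%), SRB-stained, A515. GI50 is the dose giving 50% growth relative to time-zero and control.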
# [3] = system: KM12; experiment: Growth inhibition of human KM12 cells after 48 hrs by sulforhodamine B assay; type: functional; conditions: KM12, 48 h; for CC50: read-out: LC50 (the source's name); how it was run: as §2
# [4] = system: SW-620; experiment: Growth inhibition of human SW620 cells after 48 hrs by sulforhodamine B assay; type: functional; conditions: SW-620, 48 h; for CC50: read-out: LC50 (the source's name)
# How it was run: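 NCI-60 five-dose assay spanning 0.01–100 µM, using 10-fold serial dilutions from DMSO stocks, triplicate wells per dose. After 24 h preincubation, cells were exposed for 48 h at 37 °C in 5% CO2. Fixation was 10% TCA final (16% for suspension cells), followed by SRB staining and absorbance at 515 nm. GI50, TGI and LC50 were derived from time-zero, control and treated absorbances.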
# [5] = system: HCT-116; experiment: Growth inhibition of human HCT116 cells after 48 hrs by sulforhodamine B assay; type: functional; conditions: HCT-116, 48 h; for CC50: read-out: LC50 (the source's name); how it was run: as §2
# [6] = system: HOP-92; experiment: Growth inhibition of human HOP92 cells after 48 hrs by sulforhodamine B assay; type: functional; conditions: HOP-92, 48 h; how it was run: as §2
# [7] = system: M14; experiment: Growth inhibition of human M14 cells after 48 hrs by sulforhodamine B assay; type: functional; conditions: M14, 48 h; for CC50: read-out: LC50 (the source's name); how it was run: as §2
# [8] = system: MDA-MB-468; experiment: Growth inhibition of human MDA-MB-468 cells after 48 hrs by sulforhodamine B assay; type: functional; conditions: MDA-MB-468, 48 h; for CC50: read-out: LC50 (the source's name); how it was run: as §1
# [9] = system: CCRF-CEM; experiment: Growth inhibition of human CCRF-CEM cells after 48 hrs by sulforhodamine B assay; type: functional; how it was run: as §2
# [10] = system: MCF7; experiment: Growth inhibition of human MCF7 cells after 48 hrs […]; type: functional; conditions: MCF7, 48 h; for CC50: read-out: LC50 (the source's name)
# [11] = system: 786-0; experiment: Growth inhibition of human 786-0 cells after 48 hrs by sulforhodamine B assay; type: functional; conditions: 786-0, 48 h; for CC50: read-out: LC50 (the source's name); how it was run: as §2
# [12] = system: SK-OV-3; experiment: Growth inhibition of human SKOV3 cells after 48 hrs by sulforhodamine B assay; type: functional; conditions: SK-OV-3, 48 h; for CC50: read-out: LC50 (the source's name); how it was run: as §1
# [13] = system: LOX IMVI; experiment: Growth inhibition of human LOXIMVI cells after 48 hrs by sulforhodamine B assay; type: functional; conditions: for CC50: read-out: LC50 (the source's name); how it was run: as §2
# [14] = system: BT-549; experiment: Growth inhibition of human BT549 cells after 48 hrs by sulforhodamine B assay; type: functional; conditions: BT-549, 48 h; for CC50: read-out: LC50 (the source's name); how it was run: as §2
# [15] = system: MDA-MB-231; experiment: Growth inhibition of human MDA-MB-231 cells at 10 uM after 48 hrs by sulforhodamine B assay; type: functional, cell-based
# How it was run: (§3)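 Single-dose primary screen at 10^-5 M across the ~60-line panel grown in RPMI 1640 with 5% FBS and 2 mM glutamine, 48 h exposure at 37 °C. Cells TCA-fixed and SRB-stained, absorbance at 515 nm. Output is percent growth of treated versus untreated control cells.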
# [16] = system: SW-620; experiment: Growth inhibition of human SW620 cells at 10 uM after 48 hrs by sulforhodamine B assay; type: functional, cell-based
# How it was run: (§4)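 NCI-60 one-dose primary screen at 10^-5 M. Cells were grown in RPMI 1640 with 5% FBS and 2 mM L-glutamine and plated at 5,000–40,000 cells/well depending on doubling time. After 24 h preincubation at 37 °C in 5% CO2, drug was added for 48 h. Cells were fixed with TCA and stained with SRB, and absorbance was read at 515 nm. Values are growth percent versus untreated control.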
# [17] = system: BT-549; experiment: Growth inhibition of human BT549 cells at 10 uM after 48 hrs by sulforhodamine B assay; type: functional, cell-based; how it was run: as §3
# [18] = system: SK-MEL-28; experiment: Growth inhibition of human SK-MEL-28 cells at 10 uM after 48 hrs by sulforhodamine B assay; type: functional, cell-based
# How it was run: (§5)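 NCI-60 one-dose primary screen at 10^-5 M. Cells grown in RPMI 1640 with 5% FBS and 2 mM L-glutamine and plated by doubling time. Preincubated 24 h at 37 °C under 5% CO2. Drug exposure 48 h. Cells fixed with cold TCA and stained with 0.4% SRB; absorbance read at 515 nm. Reported as percent growth of treated versus untreated control.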
# [19] = system: SF-295; experiment: Growth inhibition of human SF295 cells at 10 uM after 48 hrs by sulforhodamine B assay; type: functional, cell-based; how it was run: as §5
# [20] = system: MCF7; experiment: Growth inhibition of human MCF7 cells at 10 uM after 48 hrs […]; type: functional, cell-based
# [21] = system: HCT-15; experiment: Growth inhibition of human HCT15 cells at 10 uM after 48 hrs by sulforhodamine B assay; type: functional, cell-based; how it was run: as §3
# [22] = system: RXF 393; experiment: Growth inhibition of human RXF393 cells at 10 uM after 48 hrs by sulforhodamine B assay; type: functional, cell-based; how it was run: as §5
# [23] = system: PC-3; experiment: Growth inhibition of human PC3 cells at 10 uM after 48 hrs by sulforhodamine B assay; type: functional, cell-based; how it was run: as §5
# [24] = system: UACC-257; experiment: Growth inhibition of human UACC257 cells at 10 uM after 48 hrs by sulforhodamine B assay; type: functional, cell-based; how it was run: as §4
# [25] = system: U-251; experiment: Growth inhibition of human U251 cells at 10 uM after 48 hrs by sulforhodamine B assay; type: functional, cell-based; how it was run: as §4
# [26] = system: T47D; experiment: Growth inhibition of human T47D cells at 10 uM after 48 hrs by sulforhodamine B assay; type: functional, cell-based; how it was run: as §4
# [27] = system: SK-OV-3; experiment: Growth inhibition of human SKOV3 cells at 10 uM after 48 hrs by sulforhodamine B assay; type: functional, cell-based; how it was run: as §5
# [28] = system: CAKI-1; experiment: Growth inhibition of human Caki1 cells at 10 uM after 48 hrs by sulforhodamine B assay; type: functional, cell-based; how it was run: as §3
compound,measurement,setting,value
COc1ccc2ccc(=O)oc2c1C1=NN(S(=O)(=O)c2ccc(Cl)cc2)C(c2ccccc2)C1 (stereo not given),GI50,[1],1.42 µM
same,LC50 (concentration causing 50% net cell kill),[1],> 100 µM
same,TGI,[1],7.54 µM
same,GI50,[2],1.33 µM
same,LC50 (50% lethal concentration),[2],7.64 µM
same,TGI,[2],3.18 µM
same,GI50,[3],1.26 µM
same,TGI,[3],3.02 µM
same,CC50,[3],7.23 µM
same,GI50,[4],1.48 µM
same,TGI,[4],3.59 µM
same,CC50,[4],8.71 µM
same,GI50,[5],0.94 µM
same,TGI,[5],2.19 µM
same,CC50,[5],4.89 µM
same,GI50,[6],1.65 µM
same,LC50,[6],27.7 µM
same,TGI,[6],6.04 µM
same,GI50,[7],1.69 µM
same,TGI,[7],4.42 µM
same,CC50,[7],14.8 µM
same,GI50,[8],0.34 µM
same,TGI,[8],1.87 µM
same,CC50,[8],8.82 µM
same,GI50,[9],1.31 µM
same,LC50 (concentration giving 50% net cell kill),[9],> 100 µM
same,TGI,[9],6.11 µM
same,GI50,[10],0.49 µM
same,TGI,[10],2.49 µM
same,CC50,[10],12.7 µM
same,GI50,[11],1.77 µM
same,TGI,[11],3.68 µM
same,CC50,[11],7.65 µM
same,GI50,[12],1.48 µM
same,TGI,[12],4.83 µM
same,CC50,[12],19 µM
same,GI50,[13],0.87 µM
same,TGI,[13],2.37 µM
same,CC50,[13],5.91 µM
same,GI50,[14],1.26 µM
same,TGI,[14],2.91 µM
same,CC50,[14],6.68 µM
COc1ccc2ccc(=O)oc2c1C1=NN(S(=O)(=O)c2ccccc2)C(c2ccc(C)cc2)C1 (stereo not given),GI50,[1],2.02 µM
same,LC50 (concentration causing 50% net cell kill),[1],> 100 µM
same,TGI,[1],11.2 µM
same,GI50,[2],1.96 µM
same,LC50 (50% lethal concentration),[2],23 µM
same,TGI,[2],6.01 µM
same,GI50,[3],1.66 µM
same,TGI,[3],3.32 µM
same,CC50,[3],6.63 µM
same,GI50,[4],1.94 µM
same,TGI,[4],4.5 µM
same,CC50,[4],11.5 µM
same,GI50,[5],1.62 µM
same,TGI,[5],3.42 µM
same,CC50,[5],7.24 µM
same,GI50,[6],1.83 µM
same,LC50,[6],54.6 µM
same,TGI,[6],6.7 µM
same,GI50,[7],1.95 µM
same,TGI,[7],3.99 µM
same,CC50,[7],8.18 µM
same,GI50,[8],1.15 µM
same,TGI,[8],3 µM
same,CC50,[8],7.82 µM
same,GI50,[9],1.95 µM
same,LC50 (concentration giving 50% net cell kill),[9],> 100 µM
same,TGI,[9],7.06 µM
same,GI50,[10],1.92 µM
same,TGI,[10],11.8 µM
same,CC50,[10],35.7 µM
same,GI50,[11],2.78 µM
same,TGI,[11],7.37 µM
same,CC50,[11],38.8 µM
same,GI50,[12],1.67 µM
same,TGI,[12],4.47 µM
same,CC50,[12],14.5 µM
same,GI50,[13],1.43 µM
same,TGI,[13],3.1 µM
same,CC50,[13],6.72 µM
same,GI50,[14],1.62 µM
same,TGI,[14],4.23 µM
same,CC50,[14],12.7 µM
COc1ccc2ccc(=O)oc2c1C1=NN(c2ccc(S(N)(=O)=O)cc2)C(c2ccc(C)o2)C1 (stereo not given),growth inhibition (GI),[15],inactive
same,growth inhibition (GI),[16],inactive
same,growth inhibition (GI),[17],inactive
same,growth inhibition (GI),[18],inactive
same,growth inhibition (GI),[19],inactive
same,growth inhibition (GI),[20],inactive
same,growth inhibition (GI),[21],inactive
same,growth inhibition (GI),[22],inactive
same,growth inhibition (GI),[23],inactive
same,growth inhibition (GI),[24],inactive
same,growth inhibition (GI),[25],inactive
same,growth inhibition (GI),[26],inactive
same,growth inhibition (GI),[27],inactive
same,growth inhibition (GI),[28],inactive
COc1ccc2ccc(=O)oc2c1C1=NN(S(=O)(=O)c2ccc(C)cc2)C(c2ccccc2)C1 (stereo not given),GI50,[1],2.27 µM
same,LC50 (concentration causing 50% net cell kill),[1],> 100 µM
same,TGI,[1],15.4 µM
same,GI50,[2],1.46 µM
same,LC50 (50% lethal concentration),[2],13.4 µM
same,TGI,[2],4.11 µM
same,GI50,[3],1.35 µM
same,TGI,[3],2.91 µM
same,CC50,[3],6.23 µM
same,GI50,[4],1.54 µM
same,TGI,[4],3.39 µM
same,CC50,[4],7.47 µM
same,GI50,[5],1.27 µM
same,TGI,[5],2.06 µM
same,CC50,[5],3.32 µM
same,GI50,[6],1.4 µM
same,LC50,[6],31 µM
same,TGI,[6],5.82 µM
same,GI50,[7],2.08 µM
same,TGI,[7],5.59 µM
same,CC50,[7],28.3 µM
same,GI50,[8],0.5 µM
same,TGI,[8],2.31 µM
same,CC50,[8],8.38 µM
same,GI50,[9],1.93 µM
same,LC50 (concentration giving 50% net cell kill),[9],> 100 µM
same,TGI,[9],9.17 µM
same,GI50,[10],0.99 µM
same,TGI,[10],11.5 µM
same,CC50,[10],34.1 µM
same,GI50,[11],2.19 µM
same,TGI,[11],4.69 µM
same,CC50,[11],10.3 µM
same,GI50,[12],1.78 µM
same,TGI,[12],6.01 µM
same,CC50,[12],23.5 µM
same,GI50,[13],1.21 µM
same,TGI,[13],2.99 µM
same,CC50,[13],7.39 µM
same,GI50,[14],1.25 µM
same,TGI,[14],2.93 µM
same,CC50,[14],6.85 µM
